# Measurements reported in the RNAGym collection of RNA variant scans (doi:10.1126/science.aae0568).
# This sample holds only a part of the variants without activity.
# B1: tRNA (parent)
# chain: GUUCCGUUGGCGUAAUGGUAACGCGUCUCCCUCCUAAGGAGAAGACUGCGGGUUCGAGUCCCGUACGGAACG
# Variants of: B1
# Assay: yeast fitness relative to wild type (ratio to wild type); higher = fitter; tRNA-Arg(CCU), competitive growth, 37 C, YPD
# Procedure, shortened: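 A pool of Saccharomyces cerevisiae strains, each with a tRNA-Arg(CCU) gene variant at the native genomic locus, was competed in YPD at 37°C for 24 hours across six parallel replicates. The variants had been chemically synthesised at a 3% per-site mutation rate over 69 sites, and gene amplicons before and after competition were read by 100-nucleotide paired-end sequencing. Darwinian fitness relative to wild type rested on changes in genotype frequencies. Genotypes required ≥ 100 starting reads, and estimates < 0.5 were set to 0.5.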
row,Variant,yeast fitness
1,U32C U53C,0.766
2,G9A C30U G44A A65U,0.578
3,C11U A15G C29G G48A C62U C66U,0.535
4,U2G C22A A36G G52A C66A A69U,≤ 0.5
5,C55U A70C,0.938
6,C4G U8C U47A,≤ 0.5
7,C34G C49A U59G,0.547
8,C11A C24G C30G C55G,≤ 0.5
9,U7A A21U G41A U64A,≤ 0.5
10,U3A G25A,1.09
11,U2C U16G A70G,1.06
12,C22U A37G A45U G52A,0.588
13,A14U G17C,0.514
14,U64A A65U,0.718
15,A20C C27G C49A,≤ 0.5
16,G18C C49G,0.734
17,C29G U35G C60G C62G,≤ 0.5
18,C27G A36U,0.666
19,A43G U64C,0.923
20,G17C G18C C22A C61U,≤ 0.5
21,C22G A69C A70G,0.632
22,C27A C31A C46G,0.688
23,C5G U28G G38C C62G,≤ 0.5
24,A43G C55A A69U,0.633

row,Variant,yeast fitness
1,U16C C27G A43C C62U,≤ 0.5
2,C4A G68U,0.831
3,A14C U19A A45C A65G,≤ 0.5
4,G25C C29G C46G G51C,≤ 0.5
5,U8C A21U C27G C29U U32C,≤ 0.5
6,U3C U32C,0.839
7,U2A A21U U54A G56C,0.646
8,G23C C27G U53C C61A G68A,≤ 0.5
9,G17C G56C G58C,≤ 0.5
10,A42U G50A,0.743
11,A14G C27A A37C G44A,0.563
12,A21C C22A C24U U32A C62G,≤ 0.5
13,C55U A57G,0.747
14,U2A G17C C46G C66A A70C,0.605
15,G17A A45U G52A C61U,≤ 0.5
16,C5G U7A A20C C31G C34U C62A,≤ 0.5
17,C4G A15U G56C U59A,≤ 0.5
18,C31G G52C A57U,0.599
19,C11A G25C C29U A43U A65C A70U,≤ 0.5
20,U16C A42G G58A,0.52
21,C34G U35A G63C,≤ 0.5
22,A15C A42C G48A G50C A65G,0.561
23,A15C C31G C33G,≤ 0.5
24,G6A A20G C29A A70U,≤ 0.5

row,Variant,yeast fitness
1,C11U C34A G41C A42G,≤ 0.5
2,C5A G17C C30A A65C,≤ 0.5
3,C22U C55A A65G C66U,0.585
4,G10A C29A C66U G67U G68A,0.56
5,G12A U32C U35A G58A G68A,≤ 0.5
6,U13A U35G,0.688
7,G6A G10C A20C U28C A36U,0.695
8,C24G G38A U53A,≤ 0.5
9,G9C U16C C66U,≤ 0.5
10,C24U U26G A43G A70U,0.597
11,U7G A15C G38C,≤ 0.5
12,G10C U16A C30U,0.54
13,G51A A57C C66U,0.59
14,C27A U32G C62U A70C,0.547
15,C24G A40G G50C C66U,≤ 0.5
16,U2A C30G U53C A57U C60U,≤ 0.5
17,U19A C27G C31U A70G,≤ 0.5
18,C22A C46A,0.83
19,A42U G58A C61G A70U,≤ 0.5
20,U7A A20G G23A U26G A69C,≤ 0.5
21,G10C C33G A36C U64A A65C,≤ 0.5
22,C33U A43G A70U,0.637
23,C22A G23A C33U C34G C60A,≤ 0.5
24,G10A A57U U59C,≤ 0.5

row,Variant,yeast fitness
1,A36U A37C A70G,≤ 0.5
2,G6A G41A A42C G50C A70G,0.543
3,U3A G10A C30U C60G,≤ 0.5
4,G9A G56C C61U,0.603
5,U16A C30U A40C G68A,0.594
6,A21C G23A C46G U53C,0.698
7,U7A U64A,0.837
8,G9A G12C,0.943
9,G6C A15G U54G C55U,≤ 0.5
10,A15G G68U,0.782
11,U7C G12A A45C C61G A65C,≤ 0.5
12,G10A A21C C66U,0.531
13,C30U A42G C60G C62G A65G,≤ 0.5
14,G17A C49A G52C G56A A69G,≤ 0.5
15,G23A C30U C55A G68C,≤ 0.5
16,G10C C29U C31U U54G A65U G67A,≤ 0.5
17,C4A C31A U35C A45U A69U,≤ 0.5
18,A20C C31G U47C G58C,≤ 0.5
19,C30G C31U C46U,0.609
20,U13G U35C G38A A42U G58C A65U,≤ 0.5
21,C11U G48A G51C G68U,0.59
22,A45U C55U A70C,0.589
23,U8A G38C,0.647
24,U3C C29U C60G,0.568

row,Variant,yeast fitness
1,C5U A21G C33G G38A C60A,≤ 0.5
2,C4U U28C C49G C61U,≤ 0.5
3,G18C U32C A57U,≤ 0.5
4,U26A U64C,0.856
5,A36C G58C,0.618
6,C5A C24U C29U C30A A37C A65C,0.549
7,C5G G25C G44A A69C,≤ 0.5
8,U19A A21G A43C G51C G68C,≤ 0.5
9,C4G C34U C49A,0.61
10,G12A G17A C29U,≤ 0.5
11,A40G A45G,0.849
12,G52C A65G,0.613
13,C5A A40U G67A,0.659
14,G12C C62U A70U,0.606
15,G9C A15C U16A A70C,≤ 0.5
16,U8C C33G A43C,≤ 0.5
17,U32G A45G C49U,≤ 0.5
18,G18A C24U C30U C34U U54A,0.531
19,C22U U35C,0.731
20,C22G G23C A43C G50C,≤ 0.5
21,A42C C62G,0.704
22,A37C C46U A69C,0.682
23,U3C C31U A70G,0.812
24,C5U G17A A36U U47A,≤ 0.5

row,Variant,yeast fitness
1,C4U A15C C29U U54C C61G G63A,≤ 0.5
2,C5G G10C U13G A37C,0.508
3,G23C U26C C46G,0.57
4,U8C U28C,0.834
5,C4G C66U,0.836
6,G10C U19A C24U,0.531
7,C24G A42C G68A,≤ 0.5
8,C4G A42U G68C,≤ 0.5
9,U2C G18C C55G C61G,0.541
10,C5U C62G G63C A65U,≤ 0.5
11,G10A U16A G52A A65U,≤ 0.5
12,A14G A15G,0.917
13,C29G A43G U47A,≤ 0.5
14,U7G A40U A43U G44A A45U U53A,0.61
15,C11U A43U C46G,0.723
16,C4U C5A C33U C66U,≤ 0.5
17,G6C U8C G41A A42C G50C A70G,≤ 0.5
18,C4A A37C G56A G68U,0.699
19,C24A C33U A57U U59G,≤ 0.5
20,U3G C5G U19C U47A C55A G68A,≤ 0.5
21,A14C A15U C30U C34G C61A U64A A69U,≤ 0.5
22,A20G A40C C60G,≤ 0.5
23,U16A A37C C60A U64C,≤ 0.5
24,A57G U64A,0.755

row,Variant,yeast fitness
1,C5G G23C C33U A43C,≤ 0.5
2,G39C C46A A69C,0.53
3,A21C A45U,0.631
4,G6A A36G A45C,0.751
5,U16A A21U C27U A40U C66A,≤ 0.5
6,U3C G63C U64C,0.631
7,U7G C34G A36C,0.525
8,C33A A36U G41A G48A,≤ 0.5
9,C22U C33G G58A C66U,0.595
10,C5U A20U C62A G67A A70G,0.747
11,G6A C22G U54G A69U,≤ 0.5
12,C27G C33U G44C C49U,≤ 0.5
13,U13A A21G C60G C66G,0.756
14,G18U U26A,0.623
15,G10A G12A C29G A65U,≤ 0.5
16,U2G C27G C33U C49U,≤ 0.5
17,A14C G18A C30U C49A,≤ 0.5
18,U26A G44C G68C,0.563
19,G10A C11U,0.777
20,C27G A37G G63C U64C,≤ 0.5
21,A42G G67C,0.947
22,A21G A40C,0.88
23,U19G G50A G51C C55G C61U,≤ 0.5
